An excerpt weighted towards active compounds, which were near 3.1% of everything screened.
UBC13 polyUb – UBC13 polyubiquitin chain formation inhibitors, primary screen, biochemical, TR-FRET, uHTS. 330,000 compounds, 0.47% hits. AID 485273, 2010. Ubiquitin-conjugating enzyme E2 N (Homo sapiens), P61088. inhibition, % at 20 µM; in the data active = inhibition above about 45%, passing the limit was not always enough; inconclusive = no clear call, values can overlap the other calls
Target sequence (P61088 whole entry, looked up): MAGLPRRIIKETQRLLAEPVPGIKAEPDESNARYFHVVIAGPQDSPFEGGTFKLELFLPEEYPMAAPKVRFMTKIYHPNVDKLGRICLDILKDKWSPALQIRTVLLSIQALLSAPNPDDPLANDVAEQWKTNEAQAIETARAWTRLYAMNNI
SENP8 block-1 – SENP8 protease inhibitors, primary screen, biochemical, luminescence; Sentrin-specific protease 8 (Homo sapiens), Q96LD8; purified SENP8, Z-RLRGG-aminoluciferin cleavage; inhibition, % at 10 µM; 330,000 compounds, 1.2% hits; in the data active = inhibition above about 50%
Target sequence (Q96LD8 whole entry, looked up): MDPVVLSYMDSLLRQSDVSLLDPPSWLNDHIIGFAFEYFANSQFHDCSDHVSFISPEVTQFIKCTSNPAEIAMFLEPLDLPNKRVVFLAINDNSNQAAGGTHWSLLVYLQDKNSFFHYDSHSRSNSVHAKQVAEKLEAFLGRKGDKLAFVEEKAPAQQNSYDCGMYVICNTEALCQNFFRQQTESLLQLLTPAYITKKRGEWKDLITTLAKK
Apaf1 inhib – inhibitors of human Apaf-1 apoptosome, primary screen, biochemical, DEVD-Rh110 fluorescence, uHTS. reconstituted apoptosome caspase-3 activity. 330,000 compounds, 0.71% hits. inhibition, % at 20 µM. Apoptotic protease-activating factor 1 (Homo sapiens), O14727; active = inhibition of at least 40% at 20 µM;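 also: plate controls were DMSO wells for no effect and DEVD-CHO caspase inhibitor wells for full effect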
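detection = Rh110 fluorescence intensity | test system = biochemical Apaf-1 apoptosome reconstitution | also added = cytochrome c and DEVD-Rh110 substrate | schedule = 30 min plus 50 min, RT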
SENP6 block – SENP6 protease inhibitors, primary screen, biochemical, luminescence, uHTS; inhibition, % at 10 µM; Recombinant SENP6 catalytic domain, aminoluciferin luminescence; 330,000 compounds, 1.8% hits; Sentrin-specific protease 6 (Homo sapiens), Q9GZR1;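 active = inhibition above about 50% at the single tested dose, limit read from the data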;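 also: plate controls were DMSO wells with enzyme for no effect and DMSO wells lacking enzyme for full effect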
SENP8 block-2 – human SENP8 protease inhibitors, primary screen, biochemical, fluorescence, Nedd8 protein substrate, uHTS | 360,000 compounds, 0.64% hits | recombinant SENP8 | Sentrin-specific protease 8 (Homo sapiens), Q96LD8 | AID 602440, 2012 | inhibition, % at 20 µM; in the data active = inhibition mostly above about 40%, no sharp cut-off; inactive = mostly below about 27%
SENP7 block – SENP7 protease inhibitors, primary screen, biochemical, luminescence, uHTS. Sentrin-specific protease 7 (Homo sapiens), Q9BQF6. recombinant SENP7, Z-RLRGG-aminoluciferin luminescence, 40 min. inhibition, % at 5 µM. 330,000 compounds, 1.5% hits. AID 434973, 2010;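 active = inhibition above about 50% at the single test dose, limit read from the data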;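 also: plate controls were DMSO with enzyme for no effect and no enzyme buffer wells for full effect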
Starred values were filed as active, the others as inactive.

How did O=c1cc(-c2ccc(O)cc2)oc2c(O)c(O)c(O)c(O)c12 do in these assays?
UBC13 polyUb: -33; SENP8 block-1: 24; Apaf1 inhib: 39; SENP6 block: 44; SENP8 block-2: 71*; SENP7 block: 11

How did CC1CCCN(C2=C(NS(=O)(=O)c3ccc(Cl)cc3)C(=O)c3ccccc3C2=O)C1 (stereo not drawn) do in these assays?
UBC13 polyUb: -44; SENP8 block-1: 12; Apaf1 inhib: 27; SENP6 block: 32; SENP8 block-2: 60*; SENP7 block: 12

What do the screens show for `COC(=O)CCC(=O)OC1(C)C(=O)C2=CN(CCCCO)C(c3ccc(OC)cc3)=CC2=C(Br)C1=O` (stereo not drawn)?
UBC13 polyUb: -102; SENP8 block-1: 8; Apaf1 inhib: 80*; SENP6 block: 47; SENP7 block: 13

Results for O=C(Nc1ccccc1F)Oc1cccc(OC(=O)Nc2ccccc2F)c1 ?
UBC13 polyUb: 0; SENP8 block-1: 64*; Apaf1 inhib: -7; SENP6 block: 69*; SENP8 block-2: 19; SENP7 block: 73*

How did Cc1sc(NC(=O)C2C3CCC(O3)C2C(=O)O)nc1-c1ccc(CC(C)C)cc1 (stereo not drawn) do in these assays?
UBC13 polyUb: -10; SENP8 block-1: 4; Apaf1 inhib: 14; SENP6 block: 56*; SENP8 block-2: 12; SENP7 block: 14

Results for Nc1ccc(N2CCCCCC2)cc1 ?
UBC13 polyUb: -44; SENP8 block-1: 23; Apaf1 inhib: 93*; SENP6 block: 52*; SENP7 block: 26

Results for CSCC[C@@H](CO)NC(=O)[C@H]1O[C@@H](n2ccc(=O)[nH]c2=O)[C@H](O)[C@@H]1O ?
SENP8 block-2: 15

What do the screens show for `O=C(Cn1nc(-c2ccccc2Cl)ccc1=O)Nc1ccccc1-c1ccccc1`?
UBC13 polyUb: -1; SENP8 block-1: -5; Apaf1 inhib: 56*; SENP6 block: -14; SENP8 block-2: 12; SENP7 block: 4

How did C#CCOCCOCCOCCNc1nc(N2CCN(C(=O)CCCCCCCCCCNC(=O)[C@H](CO)n3cc(CCCCCN)nn3)CC2)nc(N2CCN(C(=O)CCCCCCCCCCNC(=O)[C@H](CCCN=C(N)N)n3cc(C[C@@H](C)CC)nn3)CC2)n1 do in these assays?
UBC13 polyUb: 129*; SENP8 block-1: -9; Apaf1 inhib: 61*; SENP6 block: -75; SENP7 block: 11

What do the screens show for `O=C(NCC(F)(F)F)c1ccc(S(=O)(=O)Nc2ccccc2N2CCCC2)cc1`?
UBC13 polyUb: -11; SENP8 block-1: 6; Apaf1 inhib: 54*; SENP6 block: 11; SENP8 block-2: 8; SENP7 block: 6

Results for O=C(N=Nc1c(O)n(Cc2ccccc2)c2ccccc12)c1ccncc1 ?
UBC13 polyUb: -14; SENP8 block-1: -12; Apaf1 inhib: 3; SENP6 block: 26; SENP8 block-2: 42*; SENP7 block: 7

What do the screens show for `NS(=O)(=O)c1cccc(NC(=O)c2cc3ccccc3o2)c1`?
UBC13 polyUb: 0; SENP8 block-1: -5; Apaf1 inhib: 3; SENP6 block: -2; SENP8 block-2: 2; SENP7 block: 2

What do the screens show for `COC(=O)[C@@]12C[C@@H](CC(=O)N3CCC(c4ccccc4)CC3)C(=O)N(Cc3cccc4ccccc34)C1=CCC(C)(C)C2`?
SENP8 block-2: 22

Results for COc1cc(NS(=O)(=O)c2ccc(C)cc2)c2c(c1N)C(=O)c1ccccc1C2=O ?
SENP8 block-2: 41*

How did OC(c1ccccc1)c1nc(-c2cncnc2)cs1 (stereo not drawn) do in these assays?
SENP8 block-2: 8

How did O=C1c2ccccc2C(=O)c2c(/C=C/N3CCCCC3)ccnc21 do in these assays?
SENP8 block-2: 64*

Results for CCCCCCCCN1C(=O)[C@H](CC(=O)N2CCN(C(=O)OCC)CC2)C[C@@]2(C(=O)OC)CC(C)(C)CC=C12 ?
SENP8 block-2: 22

Results for O=C(COC(=O)c1ccc([N+](=O)[O-])o1)NC1CCCC1 ?
UBC13 polyUb: -6; SENP8 block-1: 5; Apaf1 inhib: 5; SENP6 block: 13; SENP8 block-2: 40*; SENP7 block: 4

How did CCOC(=O)C1=CCN(S(=O)(=O)c2cccc(Cl)c2)C1c1ccc(F)cc1 (stereo not drawn) do in these assays?
SENP8 block-2: 14

Results for CCN1C(=NCCc2ccc([N+](=O)[O-])cc2)N[C@@H](c2ccccc2)[C@H](C(=O)OC)[C@H]1C ?
UBC13 polyUb: 10; SENP8 block-1: -4; Apaf1 inhib: 9; SENP6 block: -34; SENP8 block-2: 20; SENP7 block: -11

What do the screens show for `COC(=O)C1(C(=O)OC)C[C@H](c2ccc(OC)cc2)N(Cc2ccccc2OC)[C@@H]1c1ccc(OC)cc1`?
SENP8 block-2: 27

How did O=C(COC(=O)c1ccc2c(c1)OCCO2)Nc1ccc(F)cc1F do in these assays?
UBC13 polyUb: 2; SENP8 block-1: 2; Apaf1 inhib: -3; SENP6 block: -4; SENP8 block-2: 15; SENP7 block: 4

How did COc1cc(NC(=O)CN2C(=O)NC3(CCOc4ccccc43)C2=O)cc(OC)c1 (stereo not drawn) do in these assays?
UBC13 polyUb: 19; SENP8 block-1: -11; Apaf1 inhib: 59*; SENP6 block: -17; SENP8 block-2: -6; SENP7 block: -12

How did Nc1nc(CN2CCc3ccccc3C2)nc(Nc2ccccc2)n1 do in these assays?
UBC13 polyUb: -10; SENP8 block-1: 9; Apaf1 inhib: 39; SENP6 block: 4; SENP8 block-2: 25; SENP7 block: 12

What do the screens show for `O=C(Nc1nnc(-c2ccccn2)o1)c1ccc(Br)cc1`?
UBC13 polyUb: -23; SENP8 block-1: 57*; Apaf1 inhib: 5; SENP6 block: 77*; SENP8 block-2: 2; SENP7 block: 63*

What do the screens show for `CCOC(=O)C1CCCN(C(=O)c2cc(C#N)cs2)CC1` (stereo not drawn)?
SENP8 block-2: 7

What do the screens show for `CN1CCSc2ccc(C(=O)Nc3ccc(Cl)cc3)cc21`?
UBC13 polyUb: 4; SENP8 block-1: -18; Apaf1 inhib: 24; SENP6 block: -28; SENP8 block-2: -424; SENP7 block: 5

Results for Cc1ccsc1C(=O)Nc1ccc(F)c([N+](=O)[O-])c1 ?
UBC13 polyUb: -6; SENP8 block-1: 53*; Apaf1 inhib: 3; SENP6 block: 77*; SENP8 block-2: 9; SENP7 block: 71*

Results for O=c1c2ccccc2sc2c(CO)ccc(NCCN3CCCCC3)c12 ?
SENP8 block-2: 41*

What do the screens show for `Cc1cccnc1Nc1nc(-c2ccccn2)cs1`?
UBC13 polyUb: -4; SENP8 block-1: 75*; Apaf1 inhib: 9; SENP6 block: 81*; SENP8 block-2: -9; SENP7 block: 77*

How did NC(=O)C1CCN(C2=C(NS(=O)(=O)c3ccc(Cl)cc3)C(=O)c3ccccc3C2=O)CC1 do in these assays?
UBC13 polyUb: -99; SENP8 block-1: 6; Apaf1 inhib: 38; SENP6 block: 6; SENP8 block-2: 44*; SENP7 block: 15

What do the screens show for `Cc1ccsc1/C=N/Nc1ccc(F)cc1F`?
UBC13 polyUb: 6; SENP8 block-1: 56*; Apaf1 inhib: 17; SENP6 block: 50*; SENP8 block-2: -2; SENP7 block: 9
